The test system of this data set is MS2 coat protein. In words: apparent Kd, MS2 coat protein; higher = weaker binding; RNA-MaP array; FMN 200 µM where present. The essentials:
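Designs were transcribed by stalled E. coli RNA polymerase on Illumina sequencing-chip clusters. They were titrated with SNAP-549-labelled MS2 coat protein from 0.7 or 1.5 nM, doubling to 3 µM, without and then with constant ligand. Buffer: 100 mM Tris-HCl pH 7.5, 80 mM KCl, 4 mM MgCl2, BSA, DTT, yeast tRNA, Tween-20. Green signal was normalised to red-channel RNA signal and control-cluster median Fmax. Apparent Kd is the median of filtered per-cluster binding-curve fits.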

[1] abbreviates: designed as: OFF switch for flavin mononucleotide, no ligand.
Where [2] appears, read: ligand present: flavin mononucleotide, designed as: OFF switch for flavin mononucleotide.
[3] abbreviates: designed as: ON switch for flavin mononucleotide, no ligand.
The mark [4] stands for this setting: ligand present: flavin mononucleotide, designed as: ON switch for flavin mononucleotide.

The results in this text go back to the EternaBench riboswitch data.

“UUUAUGUCAGGAUAUGAUUAGAUCUACUUCGGUAGAUCUAAUCAGAAGGGACAUGAGGAUCACCCAUGUUUUUU”: the “apparent Kd” value under setting [1] was 43.8 nM and the “apparent Kd” value under setting [2] is 223 nM.
Take “AUUUGACACGUAGGAUAUCGCUUAAAUUUAACACGAGAAGGACGAACAUGAGGAUCACCCAUGUAUCAUGGUGUAGAUAAUUUG”: the “apparent Kd” value amounted to 54.5 nM under setting [1] and 216 nM under setting [2].
For “CUGCUAGUUGAGAAGGGACAACUUGGUGAUCGGACAUGAGGAUCACCCAUGUCAGGAUAUCAGGGUAGACCCAGCAGGGUGAAA” the same measures were 6.56 nM and 7.83 nM.
Turning to “GUCUGAUUGUAGAAGGUACUUAAUACUCAUGUAACAUGAGGAUCACCCAUGUAUCAACAAUAUUGUAAGGAUAUACAUAUCUCA”, the “apparent Kd” value amounted to 478 nM under setting [3] and 258 nM under setting [4].
In the same order, the values of “AGACUGAAGCAAGGAUAUUGUAAGGUUAUUGUACAAGAAGGUGCUGUUUAUGUCUCUUAACAUGAGGAUCACCCAUGUUUUGAA” are 19.7 nM and 19.1 nM.
Turning to “CCGAUAAUGUAGGAUAUCGUAUCGGAAACGAUACGAGAAGGGCAAACAUGAGGAUCACCCAUGUUCCUUAACGG”, the “apparent Kd” value by setting is: under setting [1], 17.4 nM; under setting [2], 18.5 nM.
In the same order, the values of “AUCAGAUCGUCAGGAUAUACGUCACUGCGUCAGCAGUGUGGUAAGAUCACAUGAGGAUCACCCAUGUAGAAGGGACGAGCUGAU” are 13.9 nM and 296 nM.
Turning to “UUUUACUAGUAAGGAUAUACUAGCGAUUAGCUUGUAGAAGGUACAGUCUUAUGUAUAACAUGUUAACAUGAGGAUCACCCAUGU”, the “apparent Kd” value is 62.1 nM under setting [3] and 34.5 nM under setting [4].
For “CGAAAAUUUCAGAAGGACCGAUUCCACAUGAGGAUCACCCAUGUCGAUGGUAGGAUAUGGAGUUGUGGACAGGGCGGAUGUUCC” the same measures were 46.3 nM and 8.39 nM.
For the sequence “UGUCGGAGCAGAGGAUAUUACAUGAGGAUCACCCAUGUAUGAACCGAUAGCUGGAAACAGCAAUGUAAGAAGGCUGCUCCGACA”, the “apparent Kd” value runs as follows: under setting [1], 19 nM; under setting [2], 258 nM.
Turning to “UGCUGGUGACAGCAUCCAUCAAAACAUGAGGAUCACCCAUGUAGAAGGCUGUACGGUUACCGUACAGAGGAUAUACAAUGAUGA”, the “apparent Kd” value under setting [1] was found to be 13.9 nM and the “apparent Kd” value under setting [2] was 22.2 nM.
In the same order, the values of “CAGGGUAGAGGAUAUACGUAGGUACAGAUCCGUGUGAUCCUACAUGAGGAUCACCCAUGUAGAAGGCUAGCCUG” are 305 nM and 25.9 nM.
Consider “GCCAGUUAUGUAGGAUAUGCGCGGCGAGCCUGAGCAGAAGGACAUGAGGAUCACCCAUGUGUUGCGGUUUGAGUACUAAUCGCU”, for which the “apparent Kd” value by setting is: under setting [1], 31.5 nM; under setting [2], 171 nM.
In the case of “GGGUACAUCGGAGGAUAUCAGGUAAAUACAUGAGGAUCACCCAUGUCGAUGGAGACAUCGGAGAUUGAGAAGGCCGAUGUACCG”, the “apparent Kd” value by setting is: under setting [3], 7.6 nM; under setting [4], 5.13 nM.
As to “CAGGUAGACUGAGGAUAUACAAUAAGACCUAGUCUAUCUAGGUCAAUCACAUGAGGAUCACCCAUGUAGAAGGCAGUCUGCCUG”, the “apparent Kd” value stood at 17.3 nM under setting [1] and 36.2 nM under setting [2].
As to “UUAUUUAUACAAGGAUAUCAGUUAGUUACAAUUCCUACAUGAGGAUCACCCAUGUUUUUUUUUUUUGAGAAGGUGUAUUGUCUG”, the “apparent Kd” value by setting is: under setting [3], 45.2 nM; under setting [4], 52.9 nM.
For “GAGGACUGAAUAAAUAACUCAAAUACAUGAGGAUCACCCAUGUAGGAUAUCGUCAGGAAUACUGACGAGAAGGACAUACAGUCC”, the “apparent Kd” value turned out to be 13.4 nM under setting [1] and 19.2 nM under setting [2].
In the same order, the values of “CUUUUGUGAGGAUAUUAGUAGUAGAUAGUUGGUGGUGUUGCUGAGAAGGCACAUGAGGAUCACCCAUGUACAAC” are 344 nM and 335 nM.
For “UUACUAUAACAGAAGGGUAGAUAAUAUAUAAAUGCAGGAUAUGUUACAUGAGGAUCACCCAUGUUUCACCCACAUGAGGAUCAC” the same measures were 27.9 nM and 55.4 nM.
For “AAUAACAGAGGAUAUACUAUUUUAUGUAUUUAUUAUUUUGAACAUGAGGAUCACCCAUGUAGAAGGCUGAGUAA” the same measures were 27.5 nM and 23.1 nM.
Regarding “AAAAGACAUGAGGAUCACCCAUGUGAAAACGUAGGAGGAUAUGUAUGGAAACCAUACUGUACAGAAGGCCUUUGUC”, the “apparent Kd” value under setting [3] was determined as 28.1 nM and the “apparent Kd” value under setting [4] was 29.7 nM.
As for “AUUAUUUAGUAGAAGGACGACUAUUAAUAUUUCGUAGGAUAUACUAUUUACAUGAGGAUCACCCAUGUUUAAAUGGAACAAUGU”, the “apparent Kd” value by setting is: under setting [1], 11.2 nM; under setting [2], 14 nM.
For “CCUCCACAUGAGGAUCACCCAUGUCAGGAUAUCGUGUGUUUUUUUUCGGUCGCGCGUGCGAGAAGGGACGUCUU” the same measures were 22.1 nM and 25 nM.
Turning to “UCACGUCACCAAGGAUAUACCCGAAGAUCCAUGGUAGAAGGUGGUGACAUGAGGAUCACCCAUGUCCGCGCGGACAAGUGUGUU”, the “apparent Kd” value runs as follows: under setting [1], 118 nM; under setting [2], 26.7 nM.
Turning to “CCUAAGGACACAGGAUAUAGCGUGAUGGCUGGACUCCAACGGCGAGCGGCGCUAGAAGGGUGACCACAUGAGGAUCACCCAUGU”, the “apparent Kd” value reads like this: under setting [3], 496 nM; under setting [4], 195 nM.
For “GAGUAGUUAAAAGGAUAUUGAUUAUUGUAGGAUCAAGAAGGUUUUAACAUGAGGAUCACCCAUGUAGGACUAUUCCUGUGUAUC” the same measures were 16.5 nM and 14.8 nM.
Take “UUAAAUCAUGUAGGAUAUGCAUGGCGAAGCUACGCAGAAGGACAUGAGGAUCACCCAUGUUCGAGGGUCUGAGUACAGAUCCAA”: the “apparent Kd” value was determined as 23.6 nM under setting [1] and 123 nM under setting [2].
On to “GUACUACAUGAGGAUCACCCAUGUGAGGAUAUGCGAAUUUCAUCAAAAGAUGAAAUUUGCAGAAGGCACUGUAC”, for which the “apparent Kd” value under setting [1] is 46.7 nM and the “apparent Kd” value under setting [2] was 34 nM.
“GCCGAGUGAGGAUAUACAUGAGGAUCACCCAUGUAAACACGAAAGCAAGUGUCCCUCAGUAGAAGGCGCCUGGA”: the “apparent Kd” value turned out to be 14.2 nM under setting [1] and 16.6 nM under setting [2].
For “GAUACACAUGAGGAUCACCCAUGUGAGGAUAUGAUACUAUGUACUUCGGUACAUAGUAUCAGAAGGCACAUUGA” the same measures were 47.6 nM and 76.8 nM.
In the same order, the values of “GGAAAACAUGAGGAUCACCCAUGUGAGGAUAUCGAUGUCCAAAGAAAAGUGCGGGACUCGAGAAGGCACUUGGA” are 52.9 nM and 33.7 nM.
In the case of “GGUCGUUGAGGAUAUACGAACAUGUCGCCAGAUGUCAUGGUACAUGAGGAUCACCCAUGUAGAAGGUGGUGGUC”, the “apparent Kd” value under setting [1] came to 75 nM and the “apparent Kd” value under setting [2] was 25.7 nM.
As to “AUAAUUAAGCGAGGAUAUAUAUAGAAUAAUUAUAUAGAAGGCGCAAAACAUGAGGAUCACCCAUGUCACCCAUGUUGUGUGUAA”, the “apparent Kd” value under setting [3] was 121 nM and the “apparent Kd” value under setting [4] stood at 47.3 nM.
For the sequence “UGAUCUUUUGUUAGGAUAUGCUGUUUUUUUUUUCAGCAGAAGGGACAUGAGGAUCACCCAUGUUUUGUCAUAAA”, the “apparent Kd” value by setting is: under setting [1], 12.4 nM; under setting [2], 24.9 nM.
For “GGAUUACAUGAGGAUCACCCAUGUGAGGAUAUCGAUGUCCUAGGUCAAGUGCGGGACUCGAGAAGGCACUUGGA” the same measures were 52.4 nM and 28.9 nM.
For “AGAGACCUCACAGGAUAUGCUGGACUUUGUCCAGCAGAAGGGUGAUAACAUGAGGAUCACCCAUGUAUGGUCUCCAAAUUUAAU”, the “apparent Kd” value reads like this: under setting [3], 1110 nM; under setting [4], 131 nM.
For the sequence “GGGUGACAUGAGGAUCACCCAUGUCAGGAUAUGGGUUUGGGCCCGAAAGGGCCCGGGCCCAGAAGGGACUGCCC”, the “apparent Kd” value worked out at 50.9 nM under setting [1] and 96.4 nM under setting [2].
For “UGAUCUAUGUAGAAGGCCCAUAUCUAUAUUUAGGGAGGAUAUACAUGAGGAUCACCCAUGUAUAGAGCUGGUGGACUGGUCAGC” the same measures were 30.7 nM and 88.6 nM.
For “GGUAGACAAAGUCUACCAUUACGAACAUGAGGAUCACCCAUGUAGGAUAUGCUACUCAAAGAGUAGCAGAAGGACAUGUGUCUU”, the “apparent Kd” value turned out to be 29.8 nM under setting [1] and 143 nM under setting [2].
For “AGGUAAGACUUAAUUGUGCUGGUGAGAAGGCUGCUGGUUGUGGUCUACAUGAGGAUCACCCAUGUUGAGGAUAUCAUCGGUAUC” the same measures were 711 nM and 103 nM.
For the sequence “UCAUGCAUAGCGAUAUGAUCGAGAGAUCAUGUCGCUAAAUUUAGAAGGACAUGAGGAUCACCCAUGUAGGAUAUGGGAGCAUGG”, the “apparent Kd” value came out at 292 nM under setting [3] and 31.9 nM under setting [4].
As for “UUUUAUUGCAAGGAUAUGCAAAUUAUUAUUAAUGCAGAAGGUGCUACAUGAGGAUCACCCAUGUUUCUGGGUUU”, the “apparent Kd” value runs as follows: under setting [1], 98.2 nM; under setting [2], 308 nM.
For “AUUUUAAUAUAGGAUAUCGAAAUUAUUAUUUAACGAGAAGGAUGAACAUGAGGAUCACCCAUGUGGUAUCAUGG” the same measures were 223 nM and 204 nM.
For the sequence “AACAUGGUACAGAAGGGCAAUUUAUUUAUUUAUUAUUUAGAACAGCAUUGCAGGAUAUGUUUAACAUGAGGAUCACCCAUGUAC”, the “apparent Kd” value under setting [3] worked out at 84.4 nM and the “apparent Kd” value under setting [4] is 15.8 nM.
Take “AGCUGUGGCCGAGGAUAUCUAUCUUCAAUAACCGAAAUAUAAUCGGACAUGAGGAUCACCCAUGUAGAGAAGGCGGUCUCAGCA”: the “apparent Kd” value under setting [1] stood at 33.6 nM and the “apparent Kd” value under setting [2] was 84.5 nM.
“CUAAGGGAUUGCUCGAAGACAUGAGGAUCACCCAUGUAGGCGAGAAGGGCGGCGACUUUAGCGCUGCAGGAUAUCGACUGCAGU”: the “apparent Kd” value was determined as 9 nM under setting [1] and 10.1 nM under setting [2].
Turning to “GUCAGCUCGUGAGGAUAUACAUGUGCUGGAAACAGCACUAUUGAGUUCACAUGAGGAUCACCCAUGUAGAAGGCACGAGCUGAU”, the “apparent Kd” value is, setting by setting: under setting [1], 15.8 nM; under setting [2], 28 nM.
For the sequence “GCGGCUCACAUGAGGAUCACCCAUGUUCGCAUAUUGUGAAACAGAAGGCGGACUCAGCGAUGGGCCGAGGAUAUGUUUCCCACA”, the “apparent Kd” value stood at 124 nM under setting [3] and 25.8 nM under setting [4].

A word on the apparent Kd: it is a dissociation constant that holds for the conditions of the assay.
